Results published in article PMC11342405 (Bioorganic & medicinal chemistry, 2024).
“Also recorded” adds a separate entry of the source.

Key:
[1] = target: T1, ANKRA2 (Homo sapiens, UniProt Q9H9E1); assay: Circular dichroism of ANKRA2; type: binding; details: 10 μM ANKRA2, 1-100 μM compound, 25 °C
T1 sequence (Q9H9E1 152-313 limits assumed): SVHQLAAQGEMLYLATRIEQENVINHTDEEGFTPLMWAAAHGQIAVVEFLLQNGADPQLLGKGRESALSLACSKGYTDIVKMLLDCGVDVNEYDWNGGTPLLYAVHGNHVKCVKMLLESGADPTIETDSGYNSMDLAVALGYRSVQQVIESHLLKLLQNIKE
Outline: (§1)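 Recombinant His-tagged protein was expressed in E. coli LOBSTR BL21(DE3) (0.5 mM IPTG, 37 °C, 16 h) and Ni-affinity purified. The tag was removed with TEV, followed by a second HisTrap pass and gel filtration if needed. 10 μM protein in 25 mM Tris, 50 mM NaCl, pH 7.4, alone or with 1, 10 or 100 μM compound. Spectra 195–260 nm in a 1 mm quartz cuvette, six accumulations, 25 °C; α-helical content monitored; triplicate samples.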

[2] = target: T2, gankyrin (Homo sapiens, UniProt O75832); assay: Circular dichroism of gankyrin; type: binding; details: 10 μM gankyrin, 1-100 μM compound, 25 °C
T2 sequence (O75832 1-226): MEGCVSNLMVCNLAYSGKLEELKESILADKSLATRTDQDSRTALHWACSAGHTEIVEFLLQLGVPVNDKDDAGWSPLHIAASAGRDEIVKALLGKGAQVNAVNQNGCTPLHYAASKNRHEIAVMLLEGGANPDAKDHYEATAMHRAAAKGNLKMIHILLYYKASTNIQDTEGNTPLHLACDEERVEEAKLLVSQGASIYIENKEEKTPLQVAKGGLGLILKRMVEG
Outline: as §1

[3] = tested on: HEK-293 cells; assay: Anti-proliferative MTT assay, non-cancerous HEK-293 cells; type: cell-based; details: Homo sapiens, HEK293, 72 h, read-out: HEK-293 IC50
Outline: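 HEK-293 cells grown in DMEM with 10% FBS and 1% penicillin/streptomycin, seeded at 2.5 x 10^4 cells/well and allowed 24 h before dosing. Compound (DMSO stock) given at increasing concentrations for 72 h at 37 °C, 5% CO2. MTT (5.4 mg/mL dye solution) was added for 3 h, formazan dissolved in DMSO, and absorbance read at 570 nm. Replicates 6-8; IC50 derived from concentration-response data.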

[4] = target: T2, gankyrin; assay: Cellular thermal shift assay; type: cell-based; details: HuH6 cells treated at anti-proliferative IC50 for 5 h, 50-65 °C
Outline: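 HuH6 cells were exposed to test compound (0.25% DMSO final) or DMSO alone for 5 h, harvested, split into six aliquots and heated at 50, 53, 56, 59, 62 or 65 °C. Lysis was in RIPA with protease/phosphatase inhibitors, 60 min on ice. 15 μg protein was run on reducing SDS-PAGE, transferred to PVDF and probed for gankyrin, with β-actin as reference; HRP secondary and ECL detection.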

[5] = tested on: Rb, p53 and gankyrin levels in HuH6 cells; assay: Western blot analysis of TSP levels in HuH6 cells; type: cell-based; details: 48 h
Outline: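 HuH6 cells in 10 cm dishes were exposed to varying compound concentrations (0.25% DMSO final) or DMSO only for 48 h. Cells were harvested in cold PBS and lysed in RIPA with protease/phosphatase inhibitors, 60 min on ice. 15 μg protein was resolved under reducing conditions, transferred to PVDF and probed for p53, Rb and gankyrin, with cyclophilin as reference; HRP secondaries, ECL detection. Run in duplicate.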

[6] = tested on: HuH6 cells; assay: Cell cycle analysis by flow cytometry in HuH6 cells; type: cell-based; details: 3.3 μM, 72 h, vs DMSO
Outline: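 HuH6 cells in 10 cm dishes were exposed to test compound or vehicle (0.25% DMSO final) for 72 h. Cells were harvested in cold PBS, normalized, fixed in 70% ethanol at −20 °C overnight, then stained with PI/RNase for 30 min at 37 °C. DNA content was measured by flow cytometry. Mean ± SD, n = 3; one-way ANOVA, P < 0.05 significant.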

| gankyrin thermal stability (CETSA) [4] | Structure (SMILES) | effect on ANKRA2 secondary structure / 3D fold (CD spectra) [1] | effect on gankyrin secondary structure / 3D fold (CD spectra) [2] | IC50 [3] | Rb and p53 levels (western blot) [5] | gankyrin levels (western blot) [5] | number of cells in the G0-G1 phase [6] | number of cells in the S phase [6] |
| --- | --- | --- | --- | --- | --- | --- | --- | --- |
|  | COC(=O)c1ccc(C(=O)NCCCNC(=O)c2ccc(C(=O)OC)cc2)cc1 [Compound 10d, Dimethyl 4,4'-((propane-1,3-diylbis(azanediyl))bis(carbonyl))dibenzoate] | no changes in secondary structure content; also recorded: no significant global structure change | reduction in secondary structure content; also recorded: significant loss of gankyrin structural integrity | > 50 µM |  |  |  |  |
| bind and thermally stabilize gankyrin | COC(=O)c1ccc(NC(=O)CCC(=O)Nc2ccc(C(=O)OC)cc2)cc1 [Compound 13d, Dimethyl 4,4'-(succinylbis(azanediyl))dibenzoate] | no alterations in secondary structure content; also recorded: no significant global structure change | decline in secondary structure content; also recorded: significant loss of gankyrin structural integrity | > 50 µM | increase in both Rb and p53 levels | relatively constant | significant increase | significant decrease |
